The results in this text go back to ChEMBL document CHEMBL1240487, “Discovery of a potent, selective, and orally bioavailable pyridinyl-pyrimidine phthalazine aurora kinase inhibitor” (J Med Chem, 2010).

Activity calls are given as the source filed them. The calls are words filed in the database; no cut-off is given here.

Data set [1] has as its target Aurora kinase A (Homo sapiens) (UniProt O14965). Kind of data set: Inhibition of aurora A autophosphorylation in human HeLa cells at 0.313 uM after 3 hrs by Western blotting.
The target in data set [2] is Ribosomal protein S6 kinase alpha-5 (Homo sapiens, UniProt O75582). Kind of data set: Inhibition of MSK1 by HTRF assay. Put shortly:
(§1)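 Enzyme inhibition was run with ATP at its Km for each kinase. Values are averages of at least two determinations.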
For orientation: Time-resolved FRET reads energy transfer from a long-lived donor to a nearby acceptor.

Data set [3] deals with Plasma. In words: Drug level in human COLO205 cells xenografted in CD1 mouse plasma at 50 mg/kg, po after 3 to 6 hrs. Further details: dose 50 mg/kg, route oral. It is filed as ADME, organism-based, COLO 205. Particulars: in vivo. Put shortly:
(§2)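 COLO 205 xenograft-bearing mice received a single 50 mg/kg oral dose (N = 12 per group). Plasma was sampled at 3, 6 and 24 h (N = 4 per time point) and analyzed for drug concentration. Results are reported as mean ± SD.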
On the technique in general: A xenograft is tissue or cells of one species grown in another, often human tumour cells in immunodeficient mice.

Data set [4] can be described thus: Drug level in human COLO205 cells xenografted in CD1 mouse plasma at 50 mg/kg, po after 24 hrs. It is filed as ADME, organism-based, COLO 205. Further details: dose 50 mg/kg, route oral. The essentials: as §2
The target in data set [5] is T1, Aurora kinase B (Homo sapiens, UniProt Q96GD4). In words: Inhibition of aurora B in human HeLa cells assessed as reduction of histone H3 phosphorylation at Ser10 at 0.313 uM after 24 hrs by flow cytometry. In general terms: Flow cytometry measures light scatter and fluorescence of single cells or particles in a stream.
The test system of data set [6] is Plasma. In words: Fraction unbound in mouse plasma at 10 uM after 6 hrs by ultrafiltration. The data set is classed as ADME, cell-free.
The nature of data set [7]: Protein binding in mouse plasma at 10 uM by ultrafiltration. It is filed as ADME, cell-free. Particulars: read-out: PPB.
Data set [8] has as its system Plasma. Kind of data set: Fraction unbound in mouse plasma at 10 uM after 24 hrs by ultrafiltration. The data set is classed as ADME, cell-free.
Data set [9] deals with T1, Aurora kinase B. In words: Inhibition of aurora B in human HeLa cells assessed as increase of >= 4N DNA level at 0.313 uM after 24 hrs using Hoechst staining by flow cytometry. It is filed as cell-based. Put shortly: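 In the 24 h DNA ploidy assay, HeLa cells were exposed to compound for 24 h. The read-out was accumulation of cells with ≥4N DNA content relative to control. For the single-concentration test, cells were treated at 0.313 μM, and p-histone H3 Ser10 and DNA content (2N/4N/8N) were read by flow cytometry. The ploidy read-out gave an EC50.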

The next data set has as its system Mus musculus. In words: Inhibition of aurora B in human COLO205 cells xenografted in CD1 mouse assessed as reduction of phosphorylated histone H3 level at 50 mg/kg, po after 3 to 6 hrs by immunofluorescence-based flow cytometry. Particulars: CD1, COLO 205. The data set is classed as functional. Put shortly:
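Mice carried established COLO 205 xenografts of about 300 mm3 and received a single oral dose of vehicle or 50 mg/kg (N = 12 per group). Tumors were harvested at 3, 6 and 24 h (N = 4 per time point). p-Histone H3 was measured by immunofluorescence-based flow cytometry as the percentage of positive cells in G2/M. Groups were compared with ANOVA and Scheffe's post hoc test against vehicle.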

A short description of data set [10]: Half life in Sprague-Dawley rat at 0.5 mg/kg, iv and 2 mg/kg, po. The data set is classed as ADME, organism-based. Particulars: in vivo.
Data set [11] addresses Tyrosine-protein kinase ABL1 (Homo sapiens, UniProt P00519, T315I). Kind of data set: Inhibition of Abl T315I mutant by HTRF assay. The essentials: as §1
Data set [12] is described as follows: Intrinsic clearance in rat liver microsomes at 1 uM after up to 40 mins. The data set is classed as ADME, Microsome.
The target of data set [13] is Tyrosine-protein kinase ABL1 (Homo sapiens, UniProt P00519). Kind of data set: Inhibition of Abl by HTRF assay. The essentials: as §1
The target of data set [14] is Macrophage colony-stimulating factor 1 receptor (Homo sapiens, UniProt P07333). In words: Inhibition of c-Fms by HTRF assay. The essentials: as §1
For data set [15], the target named is Vascular endothelial growth factor receptor 2 (Homo sapiens, UniProt P35968). In words: Inhibition of KDR by HTRF assay. Put shortly:
as §1

Data set [16] concerns the target Proto-oncogene tyrosine-protein kinase Src (Homo sapiens, UniProt P12931). In words: Inhibition of Src by HTRF assay. The essentials:
as §1

T1 sequence (Q96GD4 whole entry): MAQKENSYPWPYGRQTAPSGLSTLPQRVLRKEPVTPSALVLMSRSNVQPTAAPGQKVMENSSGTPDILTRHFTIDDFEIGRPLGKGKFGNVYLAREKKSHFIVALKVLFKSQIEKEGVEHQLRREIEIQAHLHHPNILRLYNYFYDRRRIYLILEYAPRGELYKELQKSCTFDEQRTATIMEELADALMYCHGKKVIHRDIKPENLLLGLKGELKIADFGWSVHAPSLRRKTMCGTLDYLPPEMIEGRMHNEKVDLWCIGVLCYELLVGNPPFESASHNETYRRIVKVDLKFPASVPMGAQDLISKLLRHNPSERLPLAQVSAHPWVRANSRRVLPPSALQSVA
Chain of Aurora kinase A (Homo sapiens) (O14965 whole entry): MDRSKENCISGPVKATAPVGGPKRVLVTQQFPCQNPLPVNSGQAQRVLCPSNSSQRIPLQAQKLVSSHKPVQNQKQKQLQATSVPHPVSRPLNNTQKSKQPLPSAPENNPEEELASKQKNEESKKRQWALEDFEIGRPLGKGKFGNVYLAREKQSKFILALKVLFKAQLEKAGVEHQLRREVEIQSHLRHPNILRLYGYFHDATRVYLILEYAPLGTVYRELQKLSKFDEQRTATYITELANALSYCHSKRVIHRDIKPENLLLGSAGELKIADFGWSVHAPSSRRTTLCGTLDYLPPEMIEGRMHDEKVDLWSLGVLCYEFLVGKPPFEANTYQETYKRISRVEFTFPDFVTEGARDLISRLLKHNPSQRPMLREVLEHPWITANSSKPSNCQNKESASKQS
Chain of Proto-oncogene tyrosine-protein kinase Src (P12931 2-536 limits assumed): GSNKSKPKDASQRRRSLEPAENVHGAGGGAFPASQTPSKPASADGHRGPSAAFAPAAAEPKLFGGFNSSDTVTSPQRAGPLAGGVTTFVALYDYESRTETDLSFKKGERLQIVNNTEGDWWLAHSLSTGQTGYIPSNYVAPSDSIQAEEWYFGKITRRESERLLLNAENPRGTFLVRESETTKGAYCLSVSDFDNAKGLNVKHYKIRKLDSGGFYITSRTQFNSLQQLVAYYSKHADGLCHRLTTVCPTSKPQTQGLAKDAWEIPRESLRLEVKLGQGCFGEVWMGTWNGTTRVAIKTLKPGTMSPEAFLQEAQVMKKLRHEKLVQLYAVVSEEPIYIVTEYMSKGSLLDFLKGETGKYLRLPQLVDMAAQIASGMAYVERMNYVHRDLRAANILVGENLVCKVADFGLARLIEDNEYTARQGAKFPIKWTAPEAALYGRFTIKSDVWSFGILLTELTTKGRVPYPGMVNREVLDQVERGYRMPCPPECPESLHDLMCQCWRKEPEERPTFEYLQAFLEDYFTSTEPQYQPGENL
Chain of Ribosomal protein S6 kinase alpha-5 (O75582 whole entry): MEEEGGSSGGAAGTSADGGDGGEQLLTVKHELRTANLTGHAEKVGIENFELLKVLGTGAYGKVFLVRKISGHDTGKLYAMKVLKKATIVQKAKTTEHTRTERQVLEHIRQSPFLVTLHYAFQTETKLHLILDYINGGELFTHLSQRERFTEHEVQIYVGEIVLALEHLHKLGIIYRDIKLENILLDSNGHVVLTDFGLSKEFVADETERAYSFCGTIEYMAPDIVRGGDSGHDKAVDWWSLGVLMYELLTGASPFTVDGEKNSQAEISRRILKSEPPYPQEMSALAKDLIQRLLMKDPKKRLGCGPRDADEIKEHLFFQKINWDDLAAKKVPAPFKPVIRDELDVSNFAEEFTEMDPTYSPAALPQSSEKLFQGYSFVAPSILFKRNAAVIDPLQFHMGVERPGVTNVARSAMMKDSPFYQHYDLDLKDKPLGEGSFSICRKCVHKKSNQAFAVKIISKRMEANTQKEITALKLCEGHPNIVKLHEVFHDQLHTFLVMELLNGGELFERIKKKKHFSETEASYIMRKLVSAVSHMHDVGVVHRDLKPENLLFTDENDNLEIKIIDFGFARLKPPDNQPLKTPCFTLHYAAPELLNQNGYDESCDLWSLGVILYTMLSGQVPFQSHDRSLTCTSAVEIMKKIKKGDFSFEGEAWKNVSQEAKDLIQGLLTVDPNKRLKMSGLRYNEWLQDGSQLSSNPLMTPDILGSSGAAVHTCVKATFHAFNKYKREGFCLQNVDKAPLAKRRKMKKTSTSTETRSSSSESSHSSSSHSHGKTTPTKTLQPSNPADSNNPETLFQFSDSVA
Chain of Macrophage colony-stimulating factor 1 receptor (P07333 whole entry): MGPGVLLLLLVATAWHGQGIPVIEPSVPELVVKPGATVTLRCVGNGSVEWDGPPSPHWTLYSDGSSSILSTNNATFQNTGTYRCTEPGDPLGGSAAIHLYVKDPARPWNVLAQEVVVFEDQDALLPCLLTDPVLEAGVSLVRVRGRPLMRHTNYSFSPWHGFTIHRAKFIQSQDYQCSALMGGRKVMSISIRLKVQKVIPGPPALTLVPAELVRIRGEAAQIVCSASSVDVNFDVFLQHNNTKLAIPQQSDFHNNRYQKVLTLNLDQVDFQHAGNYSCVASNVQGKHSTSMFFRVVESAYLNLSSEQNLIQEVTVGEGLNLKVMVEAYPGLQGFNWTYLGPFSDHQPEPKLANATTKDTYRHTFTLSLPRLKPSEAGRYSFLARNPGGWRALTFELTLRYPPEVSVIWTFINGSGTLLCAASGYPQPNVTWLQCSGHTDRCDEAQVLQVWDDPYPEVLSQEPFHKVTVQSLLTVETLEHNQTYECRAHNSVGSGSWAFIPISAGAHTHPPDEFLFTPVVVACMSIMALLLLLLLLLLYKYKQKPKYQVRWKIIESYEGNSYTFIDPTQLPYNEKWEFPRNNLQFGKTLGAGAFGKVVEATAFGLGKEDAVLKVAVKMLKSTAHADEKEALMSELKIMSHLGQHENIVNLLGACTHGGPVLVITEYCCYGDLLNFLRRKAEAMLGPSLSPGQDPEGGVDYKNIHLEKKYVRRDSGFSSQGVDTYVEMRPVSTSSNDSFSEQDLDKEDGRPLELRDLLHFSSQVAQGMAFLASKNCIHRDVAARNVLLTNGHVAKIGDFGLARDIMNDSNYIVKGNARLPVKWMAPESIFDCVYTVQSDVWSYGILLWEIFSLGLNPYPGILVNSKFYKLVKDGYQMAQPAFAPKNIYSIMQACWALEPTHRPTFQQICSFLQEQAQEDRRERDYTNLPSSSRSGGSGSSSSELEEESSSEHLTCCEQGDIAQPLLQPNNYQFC
Chain of Vascular endothelial growth factor receptor 2 (P35968 whole entry): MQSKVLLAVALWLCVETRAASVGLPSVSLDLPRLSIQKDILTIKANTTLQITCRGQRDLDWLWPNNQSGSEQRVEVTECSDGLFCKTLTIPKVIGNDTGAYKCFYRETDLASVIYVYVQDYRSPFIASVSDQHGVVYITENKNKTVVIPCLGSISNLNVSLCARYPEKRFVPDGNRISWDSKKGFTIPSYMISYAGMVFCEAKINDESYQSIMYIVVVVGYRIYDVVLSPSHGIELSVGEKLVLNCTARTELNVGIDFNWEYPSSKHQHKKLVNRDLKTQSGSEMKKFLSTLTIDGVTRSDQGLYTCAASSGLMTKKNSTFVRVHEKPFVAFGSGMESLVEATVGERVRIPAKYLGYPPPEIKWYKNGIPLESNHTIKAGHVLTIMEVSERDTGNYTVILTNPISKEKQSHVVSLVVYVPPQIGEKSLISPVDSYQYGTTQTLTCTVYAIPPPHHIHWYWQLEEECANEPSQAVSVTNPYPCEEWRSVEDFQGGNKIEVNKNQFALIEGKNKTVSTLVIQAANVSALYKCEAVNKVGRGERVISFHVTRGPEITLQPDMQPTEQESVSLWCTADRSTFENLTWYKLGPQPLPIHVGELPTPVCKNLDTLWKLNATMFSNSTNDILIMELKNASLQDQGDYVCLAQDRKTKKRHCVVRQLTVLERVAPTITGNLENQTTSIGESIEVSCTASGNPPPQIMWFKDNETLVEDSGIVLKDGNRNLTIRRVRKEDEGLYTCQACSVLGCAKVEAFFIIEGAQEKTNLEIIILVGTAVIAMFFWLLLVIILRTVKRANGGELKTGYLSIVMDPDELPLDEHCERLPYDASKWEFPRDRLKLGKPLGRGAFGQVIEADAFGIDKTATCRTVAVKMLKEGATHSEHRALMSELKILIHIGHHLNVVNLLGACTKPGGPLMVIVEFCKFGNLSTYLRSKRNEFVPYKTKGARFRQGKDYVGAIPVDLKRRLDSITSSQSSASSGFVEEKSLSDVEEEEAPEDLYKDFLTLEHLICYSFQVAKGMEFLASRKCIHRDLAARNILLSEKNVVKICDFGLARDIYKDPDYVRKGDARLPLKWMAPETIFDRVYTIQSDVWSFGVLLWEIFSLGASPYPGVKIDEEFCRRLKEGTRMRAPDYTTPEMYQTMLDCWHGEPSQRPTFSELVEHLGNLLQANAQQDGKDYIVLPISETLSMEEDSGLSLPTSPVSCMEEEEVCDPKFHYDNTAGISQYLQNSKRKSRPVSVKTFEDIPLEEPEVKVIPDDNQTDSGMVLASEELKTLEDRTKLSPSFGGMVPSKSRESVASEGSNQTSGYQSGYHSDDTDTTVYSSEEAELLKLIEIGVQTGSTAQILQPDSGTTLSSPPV

For `CNc1nccc(-c2cccnc2Oc2ccc(Nc3nnc(-c4ccc(F)cc4)c4ccccc34)cc2)n1`, the outcome (in data set [1]; on Aurora kinase B [5]; on Aurora kinase B [9]) was Active. Moreover, in data set [2], the IC50 (usually the concentration that inhibits the measured activity by half) was more than 25000 nM. Moreover, in the data set with Plasma [3], the Cp entry was “>= 20000 ng/ml”. Also, in [4], the concentration at 24 h turned out to be 2460 ng/mL. Also, the unbound concentration in the data set with Plasma [6] was less than 20 ng/mL; in the data set on Plasma [8] it was less than 2.5 ng/mL. Further, in [7], the fraction unbound at 10 µM was less than 0.001. In the data set on Mus musculus, the inhibition in vivo – broadly, the percentage by which the read-out fell short of the control – at 50 mg/kg is not below 96%.
Regarding `CNc1nccc(-c2cccnc2Oc2ccc(NC(=O)c3ccccc3Nc3ccccc3)cc2)n1`, in data set [10], the half-life (in general, the time in which the quantity being followed falls by half) was 2.8 h. Besides, the 50% inhibitory concentration (IC50) in [11] was more than 1000 nM. Also, the intrinsic clearance (microsomal CLint) (usually the capacity of the preparation to metabolise the compound, expressed as a volume cleared per time) at 1 µM in data set [12] turned out to be 663 µL/min/mg.
Regarding `CNc1nccc(-c2cccnc2Oc2ccc(NC(=O)c3cccc(C(F)(F)F)c3)cc2C)n1`, the half-maximal inhibitory concentration (IC50) in data set [13] came out at 503 nM; in [14] it was 1580 nM; in [15] it was 3270 nM; in [16] it was 5750 nM.
